Laboratory results taken from ChEMBL document CHEMBL2010801, “Semisynthesis and antimicrobial activity of novel guttiferone-A derivatives” (Bioorg Med Chem, 2012).
In brackets after ≈: the same amount, converted by molar mass. Activity calls are given as the source filed them. No cut-off for these calls is given here.

Assays:
Candida albicans = test: Antifungal activity against Candida albicans ATCC 09548 after 24 hrs by broth microdilution method; assay type: functional
Summary of the method: (§1)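 Broth microdilution in microplates with a serial dilution series of compounds. Amphotericin B served as the fungicidal control and fluconazole as the fungistatic control. Yeast plates were incubated at 37 °C for 24 h.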

Staphylococcus aureus [1] = test: Antimicrobial activity against Staphylococcus aureus ATCC 6538 after 24 hrs by broth microdilution method; assay type: functional; conditions: for MIC50 / MIC: ATCC 6538, 24 h; for MIC: read-out: MIC100
Summary of the method: (§2)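 Microplate broth microdilution with a serial dilution series of compounds, using chloramphenicol as the antibacterial control. Bacterial plates were incubated at 35 °C for 24 h.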

Candida tropicalis = test: Antifungal activity against Candida tropicalis ATCC 750 after 24 hrs by broth microdilution method; assay type: functional; summary of the method: as §1
Pseudomonas aeruginosa = test: Antimicrobial activity against Pseudomonas aeruginosa ATCC 9027 after 24 hrs by broth microdilution method; assay type: functional; summary of the method: as §2
Salmonella typhimurium = test: Antimicrobial activity against Salmonella typhimurium ATCC 14028 after 24 hrs by broth microdilution method; assay type: functional; summary of the method: as §2
Trichophyton tonsurans = test: Antifungal activity against Trichophyton tonsurans after 48 hrs by broth microdilution method; assay type: functional; conditions: for MIC: read-out: MIC100
Summary of the method: (§3)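 Broth microdilution against filamentous fungi with serially diluted compounds. Amphotericin B (fungicidal) and fluconazole (fungistatic) were run as controls. Plates were incubated at 30 °C for 48 h.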

Pichia kudriavzevii = test: Antifungal activity against Candida krusei ATCC 6258 after 24 hrs by broth microdilution method; assay type: functional; summary of the method: as §1
[2] = Cytotoxicity against human PBMC after 48 hrs by MTT assay; assay type: cell-based; conditions: PBMC (peripheral blood mononuclear cells)
Summary of the method: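 Normal human PBMC from healthy volunteers were isolated by Ficoll-Hypaque density gradient and seeded at 2.4 × 10⁶ cells/mL. Compounds were added at 100 to 0.06 and cells held 48 h at 37 °C, 5% CO₂. MTT was then added for 4 h, formazan dissolved in DMSO and A560 read. Untreated cells were taken as 100% viability. CC50 was obtained by linear regression.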

Nannizzia gypsea = test: Antifungal activity against Microsporum gypseum after 48 hrs by broth microdilution method; assay type: functional; summary of the method: as §3
Cryptococcus neoformans = test: Antifungal activity against Cryptococcus neoformans ATCC 90012 after 24 hrs by broth microdilution method; assay type: functional; conditions: for MIC: read-out: MIC100; summary of the method: as §1
Bacillus cereus = test: Antimicrobial activity against Bacillus cereus ATCC 11778 after 24 hrs by broth microdilution method; assay type: functional; conditions: for MIC50 / MIC: ATCC 11778, 24 h; for MIC: read-out: MIC100; summary of the method: as §2
Candida parapsilosis = test: Antifungal activity against Candida parapsilosis ATCC 69548 after 24 hrs by broth microdilution method; assay type: functional; summary of the method: as §1
Nakaseomyces glabratus = test: Antifungal activity against Candida glabrata ATCC 90030 after 24 hrs by broth microdilution method; assay type: functional; summary of the method: as §1
[3] = system: Staphylococcus epidermidis; test: Antimicrobial activity against Staphylococcus epidermidis ATCC 12228 after 24 hrs by broth microdilution method; assay type: functional; summary of the method: as §2
Escherichia coli = test: Antimicrobial activity against Escherichia coli ATCC 25922 after 24 hrs by broth microdilution method; assay type: functional; summary of the method: as §2
Proteus mirabilis = test: Antimicrobial activity against Proteus mirabilis ATCC 25933 after 24 hrs by broth microdilution method; assay type: functional; summary of the method: as §2
Staphylococcus aureus [4] = test: Ratio of MIC100 for chloramphenicol to MIC100 of compound for Staphylococcus aureus ATCC 6538 after 24 hrs by broth microdilution method; assay type: functional
[5] = Salmonella enterica subsp. enterica serovar Typhimurium
[6] = Salmonella enterica, ATCC 14028, 24 h, read-out: MIC50
[7] = ATCC 90012, 24 h, read-out: MIC50
[8] = Salmonella enterica, ATCC 14028, 24 h

Row | SMILES | MIC50 (Candida albicans) | MIC100 (Candida albicans) | MIC50 (Candida tropicalis) | MIC100 (Candida tropicalis) | MIC100 (Pseudomonas aeruginosa) | MIC100 (Salmonella typhimurium; [5]) | MIC50 (Trichophyton tonsurans) | CC50 at 48 h [2] | MIC50 (Bacillus cereus) | MIC (Bacillus cereus) | MIC100 (Candida parapsilosis) | MIC100 (Nakaseomyces glabratus) | MIC50 [3] | MIC100 [3] | MIC100 (Escherichia coli) | MIC50 (Escherichia coli; ATCC 25922, 24 h) | MIC100 (Proteus mirabilis) | MIC50 (Staphylococcus aureus [1]; read-out: MIC50) | MIC100 (Pichia kudriavzevii) | MIC50 (Nannizzia gypsea) | other results
1 | CC(C)=CCC[C@]1(C)[C@@H](CC=C(C)C)C[C@@]2(CC=C(C)C)C(=O)C(C(=O)c3ccc(OC(=O)OC(C)(C)C)c(O)c3)=C(O)[C@]1(CC=C(C)C)C2=O | inactive | inactive | inactive | inactive | inactive | inactive | 55 µM (≈ 38.7 µg/mL) | > 142 µM | 1800 µM (≈ 1270 µg/mL) | 28.4 µM (≈ 20 µg/mL) | inactive | inactive | inactive | inactive | inactive | 555 µM (≈ 390 µg/mL) | inactive | – | – | – | MIC50 (Staphylococcus aureus [1]): 18 µM (≈ 12.7 µg/mL); MIC50 (Pseudomonas aeruginosa; ATCC 9027, 24 h): 58.2 µM (≈ 40.9 µg/mL); MIC50 (Salmonella typhimurium; [6]): 57 µM (≈ 40.1 µg/mL); MIC (Trichophyton tonsurans): 1820 µM (≈ 1280 µg/mL); MIC50 (Pichia kudriavzevii; ATCC 6258, 24 h): 56.9 µM (≈ 40 µg/mL); MIC (Nannizzia gypsea; read-out: MIC100): 28.4 µM (≈ 20 µg/mL); MIC50 (Cryptococcus neoformans; [7]): 555 µM (≈ 390 µg/mL); MIC (Cryptococcus neoformans; ATCC 90012, 24 h): 1.82 µM (≈ 1.28 µg/mL); MIC50 (Nakaseomyces glabratus; ATCC 90030, 24 h): 56.9 µM (≈ 40 µg/mL); MIC50 (Proteus mirabilis): inactive
2 | CC(C)=CCC[C@]1(C)[C@@H](CC=C(C)C)C[C@@]2(CC=C(C)C)C(=O)C(C(=O)c3ccc(OS(C)(=O)=O)c(OS(C)(=O)=O)c3)=C(O)[C@]1(CC=C(C)C)C2=O | inactive | inactive | inactive | inactive | inactive | inactive | 3290 µM (≈ 2500 µg/mL) | > 132 µM | 1650 µM (≈ 1250 µg/mL) | 1.65 µM (≈ 1.25 µg/mL) | inactive | inactive | inactive | inactive | inactive | 205 µM (≈ 156 µg/mL) | inactive | 51 µM (≈ 38.7 µg/mL) | inactive | inactive | MIC (Staphylococcus aureus [1]): 3.29 µM (≈ 2.5 µg/mL); MIC50 (Pseudomonas aeruginosa): inactive; MIC50 (Salmonella typhimurium; [5]): inactive; MIC100 (Trichophyton tonsurans): inactive; MIC50 (Pichia kudriavzevii; ATCC 6258, 24 h): 52.7 µM (≈ 40 µg/mL); Ratio (Staphylococcus aureus [4]): 3.66; MIC100 (Nannizzia gypsea): inactive; MIC100 (Cryptococcus neoformans): inactive; MIC50 (Cryptococcus neoformans; ATCC 90012, 24 h): 52.7 µM (≈ 40 µg/mL); MIC50 (Candida parapsilosis): inactive; MIC50 (Proteus mirabilis): inactive
3 | O=C(N[C@H](CO)[C@H](O)c1ccc([N+](=O)[O-])cc1)C(Cl)Cl [CHLORAMPHENICOL] | – | – | – | – | – | – | – | – | 4820 µM (≈ 1560 µg/mL) | 77.4 µM (≈ 25 µg/mL) | – | – | – | – | – | 1510 µM (≈ 487 µg/mL) | – | 6030 µM (≈ 1950 µg/mL) | – | – | MIC (Staphylococcus aureus [1]): 12 µM (≈ 3.89 µg/mL); MIC50 (Pseudomonas aeruginosa; ATCC 9027, 24 h): 48.3 µM (≈ 15.6 µg/mL); MIC50 (Salmonella typhimurium; [8]): 15.1 µM (≈ 4.88 µg/mL); MIC (Salmonella typhimurium; Salmonella enterica, ATCC 14028, 24 h, read-out: MIC100): 6.03 µM (≈ 1.95 µg/mL); MIC (Escherichia coli; ATCC 25922, 24 h, read-out: MIC100): 12.1 µM (≈ 3.9 µg/mL); MIC50 (Proteus mirabilis; ATCC 25933, 24 h): 24.1 µM (≈ 7.79 µg/mL); MIC (Proteus mirabilis; ATCC 25933, 24 h, read-out: MIC100): 48.3 µM (≈ 15.6 µg/mL)
4 | CC(C)=CCC[C@]1(C)[C@@H](CC=C(C)C)C[C@@]2(CC=C(C)C)C(=O)C(C(=O)c3ccc(OC(=O)c4ccc(Cl)cc4)c(OC(=O)c4ccc(Cl)cc4)c3)=C(O)[C@]1(CC=C(C)C)C2=O | inactive | inactive | inactive | inactive | inactive | inactive | inactive | > 114 µM | 354 µM (≈ 312 µg/mL) | 45.5 µM (≈ 40 µg/mL) | inactive | inactive | inactive | inactive | inactive | 44 µM (≈ 38.7 µg/mL) | inactive | 177 µM (≈ 156 µg/mL) | inactive | inactive | MIC100 (Staphylococcus aureus [1]): inactive; MIC50 (Pseudomonas aeruginosa): inactive; MIC50 (Salmonella typhimurium; [6]): 44 µM (≈ 38.7 µg/mL); MIC100 (Trichophyton tonsurans): inactive; MIC50 (Pichia kudriavzevii): inactive; MIC100 (Nannizzia gypsea): inactive; MIC100 (Cryptococcus neoformans): inactive; MIC50 (Cryptococcus neoformans; ATCC 90012, 24 h): 45.5 µM (≈ 40 µg/mL); MIC50 (Candida parapsilosis): inactive; MIC50 (Nakaseomyces glabratus): inactive
5 | CC(C)=CCC[C@]1(C)[C@@H](CC=C(C)C)C[C@@]2(CC=C(C)C)C(=O)C(C(=O)c3ccc(OC(=O)c4ccccc4)c(OC(=O)c4ccccc4)c3)=C(O)[C@]1(CC=C(C)C)C2=O | inactive | inactive | inactive | inactive | inactive | inactive | inactive | > 123 µM | – | – | inactive | inactive | inactive | inactive | inactive | 48 µM (≈ 38.9 µg/mL) | inactive | 1540 µM (≈ 1250 µg/mL) | inactive | inactive | MIC100 (Staphylococcus aureus [1]): inactive; MIC50 (Salmonella typhimurium; [8]): 49.3 µM (≈ 40 µg/mL); MIC100 (Trichophyton tonsurans): inactive; MIC50 (Pichia kudriavzevii): inactive; MIC100 (Nannizzia gypsea): inactive; MIC100 (Cryptococcus neoformans): inactive; MIC50 (Cryptococcus neoformans; ATCC 90012, 24 h): 49.3 µM (≈ 40 µg/mL); MIC100 (Bacillus cereus): inactive; MIC50 (Candida parapsilosis): inactive; MIC50 (Nakaseomyces glabratus): inactive; MIC50 (Proteus mirabilis): inactive
6 | C[C@@H]1[C@H](O)[C@@H](C)/C=C/C=C/C=C/C=C/C=C/C=C/C=C/[C@H](O[C@@H]2O[C@H](C)[C@@H](O)[C@H](N)[C@@H]2O)C[C@@H]2O[C@](O)(C[C@@H](O)C[C@@H](O)[C@H](O)CC[C@@H](O)C[C@@H](O)CC(=O)O[C@H]1C)C[C@H](O)[C@H]2C(=O)O [AMPHOTERICIN B] | – | – | inactive | – | – | – | inactive | – | – | – | – | – | – | – | – | – | – | – | – | inactive | MIC (Candida albicans; ATCC 09548, 24 h, read-out: MIC100): 0.54 µM (≈ 0.499 µg/mL); MIC (Candida tropicalis; ATCC 750, 24 h, read-out: MIC100): 1.08 µM (≈ 0.998 µg/mL); MIC (Trichophyton tonsurans): 540 µM (≈ 499 µg/mL); MIC50 (Pichia kudriavzevii): inactive; MIC (Pichia kudriavzevii; ATCC 6258, 24 h, read-out: MIC100): 1.08 µM (≈ 0.998 µg/mL); MIC50 (Cryptococcus neoformans): inactive; MIC (Cryptococcus neoformans; ATCC 90012, 24 h): 1.08 µM (≈ 0.998 µg/mL); MIC50 (Candida parapsilosis): inactive; MIC (Candida parapsilosis; Lodderomyces parapsilosis, ATCC 69548, 24 h, read-out: MIC100): 0.54 µM (≈ 0.499 µg/mL); MIC50 (Nakaseomyces glabratus): inactive; MIC (Nakaseomyces glabratus; ATCC 90030, 24 h, read-out: MIC100): 0.54 µM (≈ 0.499 µg/mL)
7 | OC(Cn1cncn1)(Cn1cncn1)c1ccc(F)cc1F [FLUCONAZOLE] | – | inactive | – | – | – | – | – | – | – | – | inactive | inactive | – | – | – | – | – | – | inactive | – | MIC50 (Candida tropicalis; ATCC 750, 24 h): 3260 µM (≈ 998 µg/mL); MIC50 (Cryptococcus neoformans; [7]): 6530 µM (≈ 2000 µg/mL)
